Results: ChEMBL document CHEMBL4196159 (ACS Med Chem Lett, 2018)
Converted amounts (≈) assume the structure as drawn.

Key:
[1] = in vitro; settings: human, liver microsomes
[2] = in vitro; settings: rat, hepatocytes
[3] = physchem; settings: octanol/buffer, pH 7.4
[4] = physchem; settings: phosphate buffer, pH 7.4
[5] = Clearance in rat at 0.5 mg/kg, iv or 1 mg/kg, po; format: ADME, organism-based; settings: in vivo
How it was run: (§1)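 Rats dosed 0.5 mg/kg i.v. and 1 mg/kg orally. Pharmacokinetic parameters taken from plasma levels.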

[6] = Volume of distribution at steady state in rat at 0.5 mg/kg, iv or 1 mg/kg, po; format: ADME, organism-based; settings: in vivo, read-out: Vdss
How it was run: as §1

[7] = Oral bioavailability in rat at 1 mg/kg; format: ADME, organism-based; settings: in vivo
How it was run: as §1

[8] = Intrinsic clearance in human cryopreserved hepatocytes assessed per million cells at 1 uM measured after 30 mins by HPLC analysis; format: ADME, cell-based, Hepatocyte; settings: read-out: CLH
How it was run: (§2)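 Intrinsic clearance (Clint) measured in fresh dog hepatocytes or cryopreserved human hepatocytes.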

[9] = Intrinsic clearance in dog hepatocytes assessed per million cells at 1 uM measured after 30 mins by HPLC analysis; format: ADME, cell-based, Canis lupus familiaris, Hepatocyte; settings: read-out: CLH
How it was run: as §2

[10] = Volume of distribution in Beagle dog at 1 mg/kg, iv administered as bolus dose or 2 mg/kg, po; format: ADME, organism-based, Canis lupus familiaris; settings: in vivo
How it was run: (§3)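 Male Han Wistar rats and male Beagle dogs, at least n = 2. Compound given at 1 mg/kg i.v. Parameters derived from plasma concentrations.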

[11] = Terminal half life in Beagle dog at 1 mg/kg, iv administered as bolus dose; format: ADME, organism-based, Canis lupus familiaris; settings: in vivo, read-out: beta t1/2 (converted)
How it was run: as §3

[12] = Oral bioavailability in Han Wistar rat at 2 mg/kg; format: ADME, organism-based; settings: in vivo
[13] = Oral bioavailability in Beagle dog at 2 mg/kg; format: ADME, organism-based, Canis lupus familiaris; settings: in vivo
[14] = Clearance in Han Wistar rat at 1 mg/kg, iv administered as bolus dose or 2 mg/kg, po; format: ADME, organism-based; settings: in vivo
How it was run: as §3

[15] = Clearance in Beagle dog at 1 mg/kg, iv administered as bolus dose or 2 mg/kg, po; format: ADME, organism-based, Canis lupus familiaris; settings: in vivo
How it was run: as §3

[16] = Volume of distribution in Han Wistar rat at 1 mg/kg, iv administered as bolus dose or 2 mg/kg, po; format: ADME, organism-based; settings: in vivo
How it was run: as §3

[17] = Terminal half life in Han Wistar rat at 1 mg/kg, iv administered as bolus dose; format: ADME, organism-based; settings: in vivo, read-out: beta t1/2 (converted)
How it was run: as §3

[18] = tested on: Mus musculus; assay: Time at which plasma concentration stays above in-vitro cellular IC50 for ATM autophosphorylation at Ser1981 residue in human HT-29 cells in mouse at 10 mg/kg, po; format: ADME, organism-based; settings: in vivo
How it was run: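 Mice given 10 mg/kg orally. Free plasma concentration over time compared with the in vitro cellular ATM IC50.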
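Wherever logD is given: Shake-flask partitioning between octanol and buffer, equilibrated for 30 min before measurement.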

SMILES | microsomal CLint at 0.5 h, 1 µM [1] | hepatocyte CLint at 0.5 h, 1 µM [2] | logD at 0.5 h [3] | solubility thermodynamic at 24 h [4] | other results
COCc1ccc(-c2cc3c(N[C@@H](C)c4ccn(C)n4)c(C(N)=O)cnc3cc2F)cn1 | 15 µL/min/mg |  |  |  | 
C[C@H](Nc1c(C(N)=O)nnc2ccc(-c3ccc(OCCN(C)C)nc3)cc12)c1ccn(C)n1 | 25 µL/min/mg | 13 µL/min/1e6 cells | 1.9 | 910 µM (≈ 419 µg/mL) | 
C[C@H](Nc1c(C(N)=O)nnc2ccc(-c3ccc(OCCCN4CCCC4)nc3)cc12)c1ccn(C)n1 | 10 µL/min/mg | 4.6 µL/min/1e6 cells | 1.8 | 490 µM (≈ 245 µg/mL) | 
Cc1cn(C)nc1[C@H](C)Nc1c(C(N)=O)nnc2ccc(-c3ccc(OCCCN4CCCC4)nc3)cc12 | 40 µL/min/mg | 8.1 µL/min/1e6 cells | 2.1 | 510 µM (≈ 262 µg/mL) | 
COCc1ccc(-c2ccc3nnc(C(N)=O)c(N[C@@H](C)c4ccn(C)n4)c3c2)cn1 | 14 µL/min/mg | 4.9 µL/min/1e6 cells | 3 | 76 µM (≈ 31.7 µg/mL) | 
Cc1cn(C)nc1[C@H](C)Nc1c(C(N)=O)nnc2ccc(-c3ccc(OCCCN(C)C)nc3)cc12 | 27 µL/min/mg | 12 µL/min/1e6 cells | 2.1 | 290 µM (≈ 142 µg/mL) | 
C[C@H](Nc1c(C(N)=O)nnc2ccc(-c3ccc(OCCCN4CCCC4)nc3)cc12)C1CCOCC1 | 23 µL/min/mg | 1.9 µL/min/1e6 cells | 1.9 | 620 µM (≈ 313 µg/mL) | 
CNC(=O)c1nnc2ccc(-c3ccc(OCCCN(C)C)nc3)cc2c1N[C@@H](C)c1nn(C)cc1C | 33 µL/min/mg | 6.7 µL/min/1e6 cells | 2.3 | 620 µM (≈ 312 µg/mL) | 
COCc1ccc(-c2ccc3nnc(C(N)=O)c(N[C@@H](C)c4nn(C)cc4C)c3c2)cn1 | 31 µL/min/mg | 18 µL/min/1e6 cells | 2.8 | 8 µM (≈ 3.45 µg/mL) | 
C[C@H](Nc1c(C(N)=O)nnc2ccc(-c3ccc(NCCN(C)C)nc3)cc12)C1CCOCC1 | 18 µL/min/mg | 4.2 µL/min/1e6 cells | 2 | > 1000 µM | 
C[C@H](Nc1c(C(N)=O)nnc2ccc(-c3ccc(OCCCN(C)C)nc3)cc12)C1CCOCC1 | 28 µL/min/mg | 3.4 µL/min/1e6 cells | 1.9 | 870 µM (≈ 416 µg/mL) | hepatocyte CLint at 1 µM [8]: 2.8 µL/min/1e6 cells; hepatocyte CLint at 1 µM [9]: 5.1 µL/min/1e6 cells; Vd [10]: 20 L/kg; half-life [11]: 372 min; bioavailability [12]: 26%; bioavailability [13]: 43%; clearance [14]: 25 mL/min/kg; clearance [15]: 49 mL/min/kg; Vd [16]: 5.5 L/kg; half-life [17]: 246 min
C[C@H](Nc1c(C(N)=O)nnc2ccc(-c3ccc(OCCCN(C)C)nc3)cc12)c1ccn(C)n1 | 10 µL/min/mg | 7 µL/min/1e6 cells | 1.7 | 65 µM (≈ 30.8 µg/mL) | 

Continued, in another order:

microsomal CLint at 0.5 h, 1 µM [1] | hepatocyte CLint at 0.5 h, 1 µM [2] | logD at 0.5 h [3] | solubility thermodynamic at 24 h [4] | SMILES | other results
42 µL/min/mg | 5.8 µL/min/1e6 cells | 3 | 34 µM (≈ 14.8 µg/mL) | CNC(=O)c1nnc2ccc(-c3ccc(COC)nc3)cc2c1N[C@@H](C)C1CCOCC1 | 
26 µL/min/mg | 4.8 µL/min/1e6 cells | 2.5 | 990 µM (≈ 474 µg/mL) | CNC(=O)c1nnc2ccc(-c3ccc(OCCN(C)C)nc3)cc2c1N[C@@H](C)C1CCOCC1 | 
33 µL/min/mg | 5.6 µL/min/1e6 cells | 2.7 | > 1000 µM | COCc1ccc(-c2ccc3nnc(C(N)=O)c(N[C@@H](C)C4CCOCC4)c3c2)cn1 | clearance [5]: 21 mL/min/kg; Vd [6]: 0.7 L/kg; bioavailability [7]: 56%
26 µL/min/mg | < 5.3 µL/min/1e6 cells |  |  | COCc1ccc(-c2ccc3ncc(C(N)=O)c(N[C@@H](C)C4CCOCC4)c3c2)cn1 | 
22 µL/min/mg | 5.7 µL/min/1e6 cells | 2.3 | 880 µM (≈ 434 µg/mL) | CNC(=O)c1nnc2ccc(-c3ccc(OCCCN(C)C)nc3)cc2c1N[C@@H](C)C1CCOCC1 | hepatocyte CLint at 1 µM [8]: 4.1 µL/min/1e6 cells; hepatocyte CLint at 1 µM [9]: 8.8 µL/min/1e6 cells; Vd [10]: 14 L/kg; half-life [11]: 282 min; bioavailability [12]: 41%; bioavailability [13]: 35%; Time [18]: > 12 h; clearance [14]: 7.8 mL/min/kg; clearance [15]: 48 mL/min/kg; Vd [16]: 2.8 L/kg; half-life [17]: 336 min
